Measured values published in article PMC12799549 (Drug Metabolism and Disposition, 2025).
Where two headings read alike, the source gives them in different places. Marks after values point to notes of the source that are not given here.

Legend:
[1] = tested on: HEK293 cells; test: MTT cell viability, HEK293; format: cell-based, human; details: for % resistant: plateau of biphasic curve fit, mean ± SEM; for concentration required to impact the remaining (resistant) cells: biphasic viability profile
How it was run: (§1)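 Cells seeded at 1.1 × 10^5/well in complete medium; 1 h later, medium with a range of test compound concentrations added for 48 h at 37 °C, 5% CO2. Vehicle is DMSO-only medium (100%), and compound medium without cells is background (0%). MTT 1 mg/mL in Dulbecco's PBS for 90 min; formazan dissolved in DMSO, A570. Biphasic curves fitted to a 2-site model: plateau gives % resistant, with a LogEC50 per phase. n = 5.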

[2] = tested on: ENT1KO cells; test: MTT cell viability, ENT1KO; format: cell-based, human; details: 48 h; for % resistant: ENT1KO, plateau of biphasic curve fit; for EC50: Homo sapiens
How it was run: as §1

[3] = tested on: ENT2KO cells; test: MTT cell viability, ENT2KO; format: cell-based, human; details: 48 h; for % resistant: plateau of biphasic curve fit
How it was run: as §1

[4] = tested on: E1E2KO cells; test: MTT cell viability, E1E2KO; format: cell-based, human; details: 48 h; for % resistant: E1E2KO, plateau of biphasic curve fit; for EC50: Homo sapiens
How it was run: as §1

[5] = molecular target: T1, ENT2 (Homo sapiens, UniProt Q14542); test: Inhibition of [3H]2-chloroadenosine uptake in ENT1KO cells; format: cell-based
T1 sequence (Q14542 1-456): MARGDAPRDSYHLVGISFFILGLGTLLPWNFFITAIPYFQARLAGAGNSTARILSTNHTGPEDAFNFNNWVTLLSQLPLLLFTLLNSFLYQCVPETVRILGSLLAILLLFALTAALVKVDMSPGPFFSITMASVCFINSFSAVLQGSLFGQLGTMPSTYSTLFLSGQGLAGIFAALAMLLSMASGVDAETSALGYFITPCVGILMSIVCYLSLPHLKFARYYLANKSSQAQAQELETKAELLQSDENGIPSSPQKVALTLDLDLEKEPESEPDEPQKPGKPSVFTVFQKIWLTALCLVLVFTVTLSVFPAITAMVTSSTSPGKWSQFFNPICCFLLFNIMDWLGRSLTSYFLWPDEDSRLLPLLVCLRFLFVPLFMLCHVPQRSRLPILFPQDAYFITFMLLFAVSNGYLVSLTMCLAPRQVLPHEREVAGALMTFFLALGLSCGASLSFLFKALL

[6] = tested on: ENT1 and ENT2; format: cell-based, human; details: HEK293 cells; 10 μM substrate, 15 s uptake; printed as logIC50 (negative)
[7] = molecular target: T2, ENT1 (Homo sapiens, UniProt Q99808); test: Inhibition of [3H]2-chloroadenosine uptake in ENT2KO cells; format: cell-based; details: comparison of ENT2KO cells (ENT1) with ENT1KO cells (ENT2)
T2 sequence (Q99808 1-456): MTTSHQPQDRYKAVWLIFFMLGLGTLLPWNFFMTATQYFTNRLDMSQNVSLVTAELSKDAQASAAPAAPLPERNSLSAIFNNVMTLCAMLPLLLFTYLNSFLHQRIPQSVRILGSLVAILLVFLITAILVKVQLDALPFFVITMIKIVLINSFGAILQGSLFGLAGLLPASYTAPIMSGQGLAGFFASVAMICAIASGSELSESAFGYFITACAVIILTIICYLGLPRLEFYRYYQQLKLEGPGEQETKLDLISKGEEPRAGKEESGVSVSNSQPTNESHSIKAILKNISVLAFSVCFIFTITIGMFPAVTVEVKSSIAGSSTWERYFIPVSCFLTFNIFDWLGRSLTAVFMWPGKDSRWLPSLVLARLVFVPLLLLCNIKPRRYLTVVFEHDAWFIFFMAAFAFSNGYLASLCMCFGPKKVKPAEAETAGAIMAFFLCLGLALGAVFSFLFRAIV

[8] = molecular target: T2, ENT1; test: [3H]2-chloroadenosine transport kinetics, ENT1-mediated uptake; format: cell-based; details: for Vmax of ENT1-mediated uptake: 10 s uptake
How it was run: (§2)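 Trypsin/EDTA-detached cells were suspended in sodium-free N-methylglucamine buffer, pH 7.4, with 0.1% DMSO, 100 nM NBMPR or 5 mM adenosine, 15 min at room temperature. Uptake of varied [3H]2-chloroadenosine ran 10 s and was stopped by spinning through silicone:mineral oil; NaOH-digested pellets were scintillation-counted. Cell volume came from [3H]-water. ENT2 = NBMPR minus adenosine condition; ENT1 = mediated minus ENT2. Michaelis-Menten Km/Vmax; 5 experiments, duplicate.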

[9] = molecular target: T1, ENT2; test: [3H]2-chloroadenosine transport kinetics, ENT2-mediated uptake; format: cell-based
How it was run: as §2

[10] = read-out: LogEC50-1 (converted)
[11] = read-out: LogEC50-2 (converted)

SMILES | % resistant ([1]; 48 h, n = 5) | % resistant [2] | EC50 [2, 10] | % resistant [3] | % resistant [4] | EC50 [4, 10] | concentration required to impact the remaining (resistant) cells [1] | also measured
O=c1[nH]cc(F)c(=O)[nH]1 [5-fluorouracil] | Monophasic | Monophasic | 8.51 µM | Monophasic | 48 ± 10% | 7.76 µM |  | EC50 [4, 11]: 1070 µM
Sc1ncnc2nc[nH]c12 [6-mercaptopurine] |  | 66 ± 4 ^b % | 2.95 µM | 41 ± 3% | 70 ± 4 ^b % | 26.3 µM | > 300 µM | 
Nc1nc2nc[nH]c2c(=S)[nH]1 [6-thioguanine] |  | 10 ± 3% | 1.7 µM | 25 ± 5% | Monophasic | 77.6 µM | > 300 µM | 
Nc1nc(Cl)nc2c1ncn2[C@H]1C[C@H](O)[C@@H](CO)O1 [Cladribine, cladribine] | Monophasic | Monophasic | 3.98 µM | Monophasic | Monophasic | 16.6 µM |  | LogEC50-1 ([1]; 48 h, high affinity phase, given as logEC50 (negative)): −5.11 ± 0.07; LogEC50-1 ([3]; high affinity phase, given as logEC50 (negative)): −4.51 ± 0.07 ^b
Nc1nc(Cl)nc2c1ncn2[C@@H]1O[C@H](CO)[C@@H](O)[C@@H]1F [Clofarabine, clofarabine] | 21 ± 2% | 6 ± 2 ^b % | 0.174 µM | 70 ± 3 ^b % | Monophasic | 138 µM | > 300 µM | Ki [5]: 75 ± 49 µM; % resistant ([1]; 48 h, n = 5, listed as clofarabine): approximately 20%; sensitivity of ENT2KO cells to the drug [3]: almost completely resistant
Nc1ccn([C@@H]2O[C@H](CO)[C@@H](O)[C@@H]2O)c(=O)n1 [Cytarabine, cytarabine] | 51 ± 2% | 37 ± 3 ^b % | 2.34 µM | Monophasic | Monophasic |  | > 300 µM | EC50 [2, 11]: 4570 µM; sensitivity of ENT2KO cells to the drug [3]: almost completely resistant; EC50 [4, 11]: 11200 µM
OCCN(CCO)c1nc(N2CCCCC2)c2nc(N(CCO)CCO)nc(N3CCCCC3)c2n1 [DY, Dipyridamole] |  |  |  |  |  |  |  | IC50 [5]: 0.501 µM; logIC50, monophasic inhibition of [3H]2-chloroadenosine uptake [6]: −6.6 ±.01 M
COc1cc(C(=O)OCCCN2CCCN(CCCOC(=O)c3cc(OC)c(OC)c(OC)c3)CC2)cc(OC)c1OC [Dilazep, dilazep] |  |  |  |  |  |  |  | IC50 [5]: 6.31 µM
Nc1ccn([C@@H]2O[C@H](CO)[C@@H](O)C2(F)F)c(=O)n1 [Gemcitabine, gemcitabine] | 33 ± 4% | 14 ± 2 ^b % | 0.0427 µM | 76 ± 3 ^b % | Monophasic |  | > 300 µM | EC50 [2, 11]: 468 µM; sensitivity of ENT2KO cells to the drug [3]: almost completely resistant; EC50 [4, 11]: 1820 µM
Nc1nc2c(ncn2[C@@H]2O[C@H](CO)[C@@H](O)[C@H]2O)c(=O)[nH]1 [Guanosine, guanosine] |  |  |  |  |  |  |  | relative affinity for ENT1 versus ENT2 [7]: significantly higher affinity for ENT1 over ENT2
O=[N+]([O-])c1ccc(CSc2ncnc3c2ncn3[C@@H]2O[C@H](CO)[C@@H](O)[C@H]2O)cc1 [NBMPR, nitrobenzylmercaptopurine riboside (nitrobenzylthioinosine)] |  |  |  |  |  |  |  | concentration required to obtain any inhibition of [3H]2-chloroadenosine uptake ([5]; ENT1KO cells): > 1 µM; logIC50, inhibition of [3H]2-chloroadenosine uptake ([5]; ENT1KO cells, 10 μM substrate, 15 s uptake, printed as logIC50 (negative)): ~−5.5 ± 0.1 M
Nc1ncnc2c1ncn2[C@@H]1O[C@H](CO)[C@@H](O)[C@@H]1O [Vidarabine] |  |  |  |  |  |  |  | Ki [5]: 60 ± 24 µM
[3H]c1nc2c(N)nc(Cl)nc2n1[C@@H]1O[C@H](CO)[C@@H](O)[C@H]1O [[^3H]2-chloroadenosine, [8-^3H]2-Chloroadenosine] |  |  |  |  |  |  |  | ENT1-mediated uptake ([8]; E1E2KO cells): no ENT1-mediated or ENT2-mediated uptake; Vmax of ENT1-mediated uptake ([8]; ENT2KO cells): 4.8 ± 0.6 pmol/μL per second; Vmax of ENT1-mediated uptake ([8]; HEK293 cells): 3.2 ± 0.3 pmol/μL per second; ENT2-mediated uptake ([9]; E1E2KO cells): no ENT1-mediated or ENT2-mediated uptake; ENT2-mediated uptake ([9]; ENT2KO cells): no detectable ENT2-mediated uptake
